For orientation: CC50 means the concentration that lowers cell viability or growth by half. A word on the EC50: it is the concentration at which the effect is half-maximal. A word on the ΔTm: it is the shift of the melting midpoint relative to a reference. By half-life is commonly meant the time needed for the level to fall by half in the phase considered.

The nature of data set [1]: Cytotoxicity against human TZM cells expressing GFP assessed as inhibition of cell growth incubated for 72 hrs by XTT assay. It is filed as toxicity, cell-based. The essentials:
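TZM-GFP cells at 1 × 10^4 cells/well were exposed continuously to increasing compound concentrations for 72 h. Viable cells were read by XTT. CC50 came from a log(inhibitor) vs. normalized response, variable-slope curve fit. Run in duplicate, ≥2 independent experiments, mean ± SD.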
On the technique in general: Formazan colour is commonly taken as a measure of viable cells.

Data set [2] is described as follows: Antiviral activity against wild type HIV1 NL4-3 infected in human TZM cells expressing GFP assessed as inhibition of viral LTR-activated GFP expression preincubated with compound for 24 hrs followed by viral infection and measured after 48 hrs. It counts as functional, cell-based. The settings on record: Human immunodeficiency virus 1, NL4-3, TZM. The essentials:
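TZM-GFP cells at 1 × 10^4 cells/well were treated with increasing compound concentrations, then infected 24 h later with HIV-1 NL4-3 at MOI 0.1. After 48 h, GFP-positive cells were counted by imaging and compared with DMSO controls. EC50 came from a log(inhibitor) vs. normalized response, variable-slope fit. Run in duplicate, ≥2 independent experiments, mean ± SD.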

Data set [3] has as its system Human immunodeficiency virus 1. The data set can be described thus: Binding affinity to HIV-1 capsid protein 121 expressed in Escherichia coli BL21 (DE3) cells assessed as change in melting temperature at 20 uM measured every 10 sec by RT-PCR based thermal shift assay. The essentials:
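Crosslinked hexameric CA A14C/E45C/W184A/M185A (CA121), purified protein at 7.5 μM in 50 mM sodium phosphate pH 8.0 with 1× Sypro Orange; compound 20 μM or DMSO control, 1% DMSO final. Heated 25 to 95 °C at 0.2 °C per 10 s in a real-time PCR instrument; fluorescence Ex 475–500, Em 520–590 nm. ΔTm is the hexamer melting point with compound minus DMSO control.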

The nature of data set [4]: Metabolic stability in human liver microsomes assessed as half-life at 1 uM measured upto 15 mins in the presence of NADPH as co-factor by LC-MS/MS analysis. It is filed as ADME, Microsome. Background: Microsomes from liver hold many membrane-bound enzymes, among them those of drug oxidation.
Data set [5] can be described thus: Metabolic stability in mouse liver microsomes assessed as half-life at 1 uM measured upto 15 mins in the presence of NADPH as co-factor by LC-MS/MS analysis. It is filed as ADME, Microsome.

Structures are written as SMILES.

In the case of `CN(C(=O)[C@H](Cc1ccccc1)NC(=O)Cn1ccc(C(F)(F)F)c(Oc2cc(Cl)cc(C(=O)O)c2)c1=O)c1ccc(Cl)cc1`, the CC50 at 72 h in data set [1] is more than 50 µM. Further, the concentration giving a half-maximal response (EC50) in data set [2] was more than 20 µM. In addition, the ΔTm in data set [3] was found to be 1.9 °C.
On the same counts, the results for `CN(C(=O)[C@H](Cc1ccccc1)NC(=O)CN1CCN(C(=O)c2cccc(C(F)(F)F)c2)CC1=O)c1ccc(Cl)cc1` are more than 50 µM, more than 20 µM and 0.3 °C.
For `CN(C(=O)[C@H](Cc1ccccc1)NC(=O)CN1CCN(C(=O)c2ccc(Cl)cc2)CC1=O)c1ccc(Cl)cc1`, the CC50 at 72 h in data set [1] was more than 50 µM. The values for the half-life at 1 µM in data set [4] and in data set [5] were 7.5 min and 1.3 min, respectively. Besides, in data set [2], the EC50 stood at 9.2 µM. Further, in data set [3], the thermal shift (ΔTm) was 1.3 °C.
For `CN(C(=O)[C@H](Cc1ccccc1)NC(=O)CN1CCN(C(=O)c2ccccc2N)CC1=O)c1ccc(Cl)cc1`, in that order: more than 50 µM, 4.4 min, 1.3 min, 4.5 µM and 0.7 °C.
Regarding `CN(C(=O)[C@H](Cc1ccccc1)NC(=O)CN1CCN(C(=O)c2ccc(Br)cc2)CC1=O)c1ccc(Cl)cc1`, the 50% cytotoxic concentration (CC50) at 72 h in data set [1] was more than 50 µM. Besides, the concentration for a half-maximal effect (EC50) in data set [2] was 10.2 µM. The shift in melting temperature (ΔTm) in data set [3] was found to be 0.8 °C.
As for `CN(C(=O)[C@H](Cc1ccccc1)NC(=O)CN1CCN(C(=O)c2ccc(S(=O)(=O)F)cc2)CC1=O)c1ccc(Cl)cc1`, the CC50 at 72 h in data set [1] is more than 50 µM. Besides, the EC50 in data set [2] was more than 20 µM. Moreover, the shift in melting temperature (ΔTm) in data set [3] is 0.8 °C.
Turning to `CN(C(=O)[C@H](Cc1ccccc1)NC(=O)CN1CCN(C(=O)c2ccccc2[N+](=O)[O-])CC1=O)c1ccc(Cl)cc1`, the CC50 at 72 h in data set [1] was more than 50 µM. In addition, the half-life at 1 µM was determined as 3.8 min in data set [4] and 0.9 min in data set [5]. In addition, the EC50 in data set [2] is 2.7 µM. In data set [3], the shift in melting temperature (ΔTm) came to 2.6 °C.
For `CN(C(=O)[C@H](Cc1ccccc1)NC(=O)CN1CCN(C(=O)c2ccccc2F)CC1=O)c1ccc(Cl)cc1`, in that order: more than 50 µM, 4.1 min, 0.9 min, 9.5 µM and 1.6 °C.
On the same counts, the results for `CN(C(=O)[C@H](Cc1ccccc1)NC(=O)CN1CCN(C(=O)c2cccc(Cl)n2)CC1=O)c1ccc(Cl)cc1` are more than 50 µM, 3.6 min, 1 min, 7.7 µM and 1.1 °C.
Regarding `CN(C(=O)[C@H](Cc1ccccc1)NC(=O)CN1CCN(C(=O)c2ccc(C(F)(F)F)cc2)CC1=O)c1ccc(Cl)cc1`, in data set [1], the CC50 at 72 h was more than 50 µM. Besides, the concentration for a half-maximal effect (EC50) in data set [2] was more than 20 µM. In addition, the ΔTm in data set [3] was found to be 0.5 °C.
As for `CN(C(=O)[C@H](Cc1ccccc1)NC(=O)CN1CCN(C(=O)c2ccc(F)cc2)CC1=O)c1ccc(Cl)cc1`, the CC50 at 72 h in data set [1] is more than 50 µM. In addition, the 50% effective concentration (EC50) in data set [2] was 11.5 µM. Besides, in data set [3], the ΔTm is 1.3 °C.
For `CN(C(=O)[C@H](Cc1ccccc1)NC(=O)CN1CCN(C(=O)c2cccc(O)c2)CC1=O)c1ccc(Cl)cc1`, in that order: more than 50 µM, more than 20 µM and 0.8 °C.
Consider `CN(C(=O)[C@H](Cc1ccccc1)NC(=O)CN1CCN(C(=O)c2ccccc2Br)CC1)c1ccc(Cl)cc1`, for which, in data set [1], the CC50 at 72 h is more than 50 µM. The EC50 in data set [2] stood at 20 µM. For the same compound, in data set [3], the ΔTm was 0.7 °C.
On the same counts, the results for `CN(C(=O)[C@H](Cc1ccccc1)NC(=O)CN1CCN(C(=O)c2cn[nH]c2)CC1=O)c1ccc(Cl)cc1` are more than 50 µM, more than 20 µM and 1.3 °C.
For `CN(C(=O)[C@H](Cc1ccccc1)NC(=O)CN1CCN(C(=O)c2cccc(N)c2)CC1=O)c1ccc(Cl)cc1`, in that order: more than 50 µM, more than 20 µM and 0.3 °C.
For `CN(C(=O)[C@H](Cc1ccccc1)NC(=O)CN1CCN(C(=O)c2ccccc2C#N)CC1=O)c1ccc(Cl)cc1`, in that order: more than 50 µM, 7.5 µM and 2.1 °C.
Regarding `CN(C(=O)[C@H](Cc1ccccc1)NC(=O)CN1CCN(C(=O)c2ccccc2)CC1=O)c1ccc(Cl)cc1`, the CC50 at 72 h in data set [1] is more than 50 µM. Moreover, the half-maximal effective concentration (EC50) in data set [2] is more than 20 µM. Further, the ΔTm in data set [3] amounted to 0.7 °C.
Consider `CN(C(=O)[C@H](Cc1ccccc1)NC(=O)COn1nnc2cccnc21)c1ccc(Cl)cc1`, for which the CC50 at 72 h in data set [1] is more than 50 µM. The half-life at 1 µM in data set [4] amounted to 0.8 min; in data set [5], 0.5 min. In addition, the concentration for a half-maximal effect (EC50) in data set [2] came to 5.2 µM. Also, the ΔTm in data set [3] stood at 1 °C.
As for `Cc1[nH]c2ccccc2c1CC(=O)N[C@@H](Cc1ccccc1)C(=O)N(C)c1ccccc1`, the half-maximal cytotoxic concentration (CC50) at 72 h in data set [1] was more than 50 µM. Further, the thermal shift (ΔTm) in data set [3] stood at 6.9 °C.
Turning to `CN(C(=O)[C@H](Cc1ccccc1)NC(=O)CN1CCN(C(=O)c2ccccc2Br)CC1=O)c1ccc(Cl)cc1`, the CC50 at 72 h in data set [1] was more than 50 µM. The half-life at 1 µM came to 7.9 min in data set [4] and 1.8 min in data set [5]. The 50% effective concentration (EC50) in data set [2] worked out at 3.8 µM. In addition, the ΔTm in data set [3] came to 1.1 °C.
`CN(C(=O)[C@H](Cc1ccccc1)NC(=O)CN1CCN(C(=O)c2c[nH]c3ccccc23)CC1=O)c1ccc(Cl)cc1`: in data set [1], the CC50 at 72 h is more than 50 µM. For the same compound, the half-maximal effective concentration (EC50) in data set [2] was more than 20 µM. Also, the thermal shift (ΔTm) in data set [3] came to 0.3 °C.
For the compound `CN(C(=O)[C@H](Cc1ccccc1)NC(=O)CN1CCN(C(=O)c2ccccc2C(F)(F)F)CC1=O)c1ccc(Cl)cc1`, the cytotoxic concentration (CC50) at 72 h in data set [1] was more than 50 µM. For the same compound, the EC50 in data set [2] stood at 7.2 µM. The ΔTm in data set [3] is 1.4 °C.
On the same counts, the results for `CN(C(=O)[C@H](Cc1ccccc1)NC(=O)CN1CCN(C(=O)c2cccc(Cl)c2)CC1=O)c1ccc(Cl)cc1` are more than 50 µM, 10.2 µM and 1 °C.
As for `CN(C(=O)[C@H](Cc1ccccc1)NC(=O)CN1CCN(C(=O)c2cccc([N+](=O)[O-])c2)CC1=O)c1ccc(Cl)cc1`, the CC50 at 72 h in data set [1] was more than 50 µM. For the same compound, the half-life at 1 µM was 2.6 min in data set [4] and 0.8 min in data set [5]. The half-maximal effective concentration (EC50) in data set [2] is 9.3 µM. Also, the ΔTm in data set [3] came to 1.5 °C.
`CN(C(=O)[C@H](Cc1ccccc1)NC(=O)CN1CCN(C(=O)c2ccc(O)cc2)CC1=O)c1ccc(Cl)cc1`: in data set [1], the cytotoxic concentration (CC50) at 72 h was more than 50 µM. Also, the EC50 in data set [2] was more than 20 µM. In addition, the shift in melting temperature (ΔTm) in data set [3] came out at 0.7 °C.
As for `CN(C(=O)[C@H](Cc1ccccc1)NC(=O)CN1CCN(C(=O)c2cccc(F)c2)CC1=O)c1ccc(Cl)cc1`, the CC50 at 72 h in data set [1] is more than 50 µM. Also, the 50% effective concentration (EC50) in data set [2] was 13.3 µM. For the same compound, the ΔTm in data set [3] stood at 1.7 °C.
Turning to `CN(C(=O)[C@H](Cc1ccccc1)NC(=O)CN1CCN(C(=O)c2cccc(S(=O)(=O)F)c2)CC1=O)c1ccc(Cl)cc1`, the CC50 at 72 h in data set [1] is more than 50 µM. Further, the concentration for a half-maximal effect (EC50) in data set [2] was more than 20 µM. Further, the ΔTm in data set [3] came out at 1.1 °C.
Turning to `CN(C(=O)[C@H](Cc1ccccc1)NC(=O)CN1CCNCC1=O)c1ccc(Cl)cc1`, the CC50 at 72 h in data set [1] was more than 50 µM. For the same compound, the concentration giving a half-maximal response (EC50) in data set [2] was more than 20 µM. Also, the ΔTm in data set [3] worked out at 0.1 °C.
For `CN(C(=O)[C@H](Cc1ccccc1)NC(=O)CN1CCN(C(=O)c2cccnc2)CC1=O)c1ccc(Cl)cc1`, in that order: more than 50 µM, 12.5 µM and 0.7 °C.
For `CN(C(=O)[C@H](Cc1ccccc1)NC(=O)CN1CCN(C(=O)c2ccc(N)cc2)CC1=O)c1ccc(Cl)cc1`, in that order: more than 50 µM, more than 20 µM and 0.5 °C.
For `CN(C(=O)[C@H](Cc1ccccc1)NC(=O)CN1CCN(C(=O)c2ccncc2)CC1=O)c1ccc(Cl)cc1`, in that order: more than 50 µM, 15.6 µM and 0.7 °C.
On to `CN(C(=O)[C@H](Cc1ccccc1)NC(=O)CN1CCN(C(=O)c2ccccn2)CC1=O)c1ccc(Cl)cc1`, for which the CC50 at 72 h in data set [1] is more than 50 µM. Besides, in data set [2], the EC50 is 12.7 µM. Also, in data set [3], the thermal shift (ΔTm) came to 0.8 °C.
For `CN(C(=O)[C@H](Cc1ccccc1)NC(=O)CN1CCN(C(=O)c2ccc(C#N)cc2)CC1=O)c1ccc(Cl)cc1`, in that order: more than 50 µM, 11 µM and 1.7 °C.
On the same counts, the results for `CN(C(=O)[C@H](Cc1ccccc1)NC(=O)CN1CCN(C(=O)c2cccc(C#N)c2)CC1=O)c1ccc(Cl)cc1` are more than 50 µM, 12.9 µM and 1.5 °C.
Consider `CN(C(=O)[C@H](Cc1ccccc1)NC(=O)CN1CCN(C(=O)c2ccc([N+](=O)[O-])cc2)CC1=O)c1ccc(Cl)cc1`, for which the CC50 at 72 h in data set [1] was more than 50 µM. In addition, the EC50 in data set [2] was more than 20 µM. Moreover, in data set [3], the ΔTm stood at 1.5 °C.
Take `CN(C(=O)[C@H](Cc1ccccc1)NC(=O)CN1CCN(C(=O)c2ccccc2O)CC1=O)c1ccc(Cl)cc1`: in data set [1], the CC50 at 72 h is more than 50 µM. The EC50 in data set [2] is more than 20 µM. In data set [3], the ΔTm was 0.8 °C.

The values above are taken from ChEMBL document CHEMBL5107954, “Potency and metabolic stability: a molecular hybrid case in the design of novel PF74-like small molecules targeting HIV-1 capsid protein” (RSC Med Chem, 2021).
